From PubChem
FGF22 binding: FGF22 (human) thermal shift binding; Q9HCT0; recombinant FGF22 thermal shift, SYPRO orange fluorescence; percent of sucrose octasulfate shift, DMSO zero; activity (Tm shift, normalised), % at 9.99 µM; 1.5% of 340,000 active;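 active = mean Tm shift, scaled 0 neutral to 100 positive control, at about 1.3% or above, every replicate too, limit read from the data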
Target sequence (Q9HCT0 whole entry, looked up): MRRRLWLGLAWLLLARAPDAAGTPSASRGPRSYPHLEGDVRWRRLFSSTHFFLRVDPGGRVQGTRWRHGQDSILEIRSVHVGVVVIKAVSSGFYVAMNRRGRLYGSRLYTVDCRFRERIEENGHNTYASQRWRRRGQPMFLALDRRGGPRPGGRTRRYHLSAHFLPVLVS
Cneo AK release: causes C. neoformans cell lysis; lysis activity, % at 15 µM; adenylate kinase release luminescence, 4 h; normalised: neutral wells 0, clomiphene wells 100; 0.2% of 360,000 active;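 active = mean lysis activity across replicates of at least 80%, whatever share of replicates individually reach that level; inactive = mean lysis activity below 80%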
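Material – log-phase Cryptococcus neoformans yeast cells · Input – 5 × 10^6 yeast cells/mL · Medium – fresh YPD growth medium · Doses – single compound concentration per well · Timing – static 4 h at 37 °C with compound, 1 h detection · Detection – adenylate kinase release luminescence · Read-out – signal increase indicating cell lysis · Control set – Clomiphene as positive lysis control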
PGC1a acetyl inh: lowers PGC1a acetylation signal in U2OS cells; AID 651687; 0.17% of 350,000 active; AlphaScreen anti-acetyl-lysine; with virally co-expressed GCN5 acetyltransferase; inhibition, % at 15.6 µM;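 active = every replicate shows inhibition of at least 40%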;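 also: 0% = neutral control wells and 100% = positive control wells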
Vif imaging: HIV Vif inhibition; HEK293T cells, Vif self-association by quenched fluorescence, imaging, 24 h; inhibition, % at 7.49 µM; 0.35% of 340,000 active; in the data active = inhibition above about 50%, passing the limit was not always enough
Ecoli rRNA inh: inhibits bacterial ribosomal RNA function over humanized ribosomes. E. coli WT GFP vs humanized-ribosome RFP mutants, fluorescence, 24 h; stronger effect = lower value; DMSO median 0, no signal -100. GFP signal change (wild-type ribosome), % (no concentration beside the values). 1.6% of 350,000 active. AID 720706;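 active = significant combined selectivity score with lowered wild-type GFP, culture density cut under 30%, mutant RFP and density less affected; inactive = any of these conditions unmet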
PglD inh: blocks C. jejuni PglD acetyltransferase activity; AID 602405; purified PglD enzyme, DTNB colorimetric CoA detection; 0.098% of 360,000 active; inhibition, % at 12.5 µM; in the data active = inhibition above about 16%, passing the limit was not always enough
Active calls of the source: *; nt = not tested or not shown. Most compounds without a hit are left out; they make up all but 2.9% or so of the library.

SMILES	FGF22 binding	Cneo AK release	PGC1a acetyl inh	Vif imaging	Ecoli rRNA inh	PglD inh
CCOC(=O)COc1ccc(S(=O)(=O)c2ccc(OCC(=O)OCC)cc2)cc1	0	-1	2	120*	12	-3
O=S(=O)(c1ccc(F)cc1)N1C[C@@H]2[C@H](c3ccccc31)[C@@H](CO)N2Cc1ccccc1Cl	0	92*	-12	nt	-14	5
C[C@@H]1CN([C@H](C)CO)C(=O)c2cc(/C=C/c3ccccc3)cnc2O[C@H]1CN(C)Cc1cccnc1	0	1	3	nt	0	-5
c1ccc(COc2cccc(-c3cc4nc(NCc5cccs5)ccn4n3)c2)cc1	0	11	-2	-25	-28*	6
C[C@H](O)C#Cc1cnc2c(c1)C(=O)N([C@H](C)CO)C[C@@H](C)[C@H](CN(C)C(=O)c1ccccc1F)O2	0	-9	0	nt	3	-1
CCOc1ncccc1C(=O)N1CCCSC1=Nc1ccc(C(C)=O)cc1	43*	nt	-5	8	2	nt
COc1cccc(NC(=O)N2[C@@H]3CNC[C@H]2C3c2ccc(/C=C/c3ccccc3)cc2)c1 (stereo partly drawn)	nt	nt	-4	nt	-55	nt
O=C(C[C@H]1CC[C@H]2[C@@H](COC[C@H](O)CN2C(=O)c2ccncc2)O1)NC1Cc2ccccc2C1	0	0	0	nt	2	8
COc1cccc2cc(-c3ccnc(N)n3)oc12	0	7	-2	-3	-32*	-4
Cn1c(=O)c2[nH]c(CCNC(=O)c3ccccc3)nc2n(C)c1=O	43*	nt	-4	10	12	nt
CC(C)CCNc1c(-c2cccs2)nc2ccccn12	1	nt	-6	4	-26*	nt
C=C(NC(=O)C(=C)NC(=O)c1csc(C2=NC3c4csc(n4)C4NC(=O)c5csc(n5)C(C(C)(O)C(C)O)NC(=O)C5CSC(=N5)/C(=C/C)NC(=O)C(C(C)O)NC(=O)c5csc(n5)C3(CC2)NC(=O)C(C)NC(=O)C(=C)NC(=O)C(=C)NC(=O)C(C(C)C)NC2C=Cc3c(C(C)O)cc(nc3C2O)C(=O)OC4C)n1)C(N)=O (stereo not drawn)	0	nt	nt	176*	1	nt
COc1ccc2c3c(n(C)c2c1)[C@H](CO)N(C(=O)Nc1cccc(F)c1)CC31CCN(C)CC1	nt	nt	nt	nt	6	nt
CC(C)[C@H](C)NC(=O)N(C)C[C@H]1OCc2ccccc2-c2c(n(C)c3ccccc23)C(=O)N([C@H](C)CO)C[C@@H]1C	nt	nt	nt	nt	-2	nt
CCN(C[C@H]1N[C@@](CC)(C(=O)OC)[C@H]2C(=O)N(C)C(=O)[C@@H]12)C(=O)Nc1ccc(C(F)(F)F)cc1	0	-2	-7	-18	-24*	0
Cn1c(-[n+]2c(-c3ccccc3)cc(-c3ccccc3)cc2-c2ccccc2)nc2c([N+](=O)[O-])cccc21	0	6	-7	12	-22*	2
CO[C@@H]1CN(C)C(=O)c2cc(NS(=O)(=O)CC(F)(F)F)ccc2OC[C@@H](C)N(C(=O)NC(C)C)C[C@@H]1C	0	-1	-3	nt	2	1
C[C@H](CO)N1C[C@H](C)[C@H](CN(C)C(=O)Nc2cccc3ccccc23)Oc2ccc(NC(=O)Cc3ccccc3)cc2CC1=O	-1	102*	-13	nt	2	3
C=C(C)C(=O)N1CC2(CC(c3cccc(NC(=O)c4ccccc4)c3)=NO2)C[C@@H]1C(N)=O (stereo partly drawn)	44*	4	-4	0	6	1
O=C(CCCSc1nc2ccccc2c(=O)[nH]1)c1ccccc1	0	-1	6	52*	23	-4
COc1cc(/C=N/NC(=O)c2ccc(O)cc2)ccc1OCC(=O)Nc1cccc([N+](=O)[O-])c1	0	2	52*	-1	8	8
Fc1ccc(NC(=S)Nc2cccc(Cl)c2)cc1	nt	nt	nt	-2	nt	nt
Cc1ccc(S(=O)(=O)N2CCC(C)CC2)c([N+](=O)[O-])c1	43	6	-1	-7	-25*	-1
Cc1cccc(S(=O)(=O)N2CCCCN3[C@H](CO)[C@H](c4ccc(C#CC(C)C)cc4)[C@H]3C2)c1	-1	2	-2	nt	-27*	13
C/C(O)=C(\C#N)c1nc2ccccc2[nH]1	nt	-2	nt	51*	nt	0
SMILES	FGF22 binding	Cneo AK release	PGC1a acetyl inh	Vif imaging	Ecoli rRNA inh	PglD inh
C[C@@H]1CN([C@@H](C)CO)C(=O)c2cccc(NS(=O)(=O)c3cn(C)cn3)c2O[C@@H]1CN(C)C(=O)NC1CCCCC1	1	0	0	nt	4	5
Cc1cc(Oc2ccc(=O)n(C)n2)nc(SCC(N)=O)n1	0	nt	4	-5	-3	nt
CSc1nnc2c(n1)OC(c1ccc(C(=O)O)cc1)N(C(C)=O)c1ccccc1-2 (stereo not drawn)	0	1	9	5	10	4
COc1ccccc1CNC(=O)C[C@H]1C[C@@H]2c3cc(NS(=O)(=O)c4ccc(F)cc4)ccc3O[C@@H]2[C@H](CO)O1	0	-24	-4	nt	-7	0
CCOC(=O)CS(=O)(=O)c1nc(-c2ccc(F)cc2)cc(C(F)(F)F)n1	nt	1	27	nt	nt	1
C[C@@H]1CN([C@H](C)CO)C(=O)c2cc(C#CC3(O)CCCC3)cnc2O[C@@H]1CN(C)Cc1cccnc1	0	nt	4	nt	2	nt
S=c1[nH]nc(-c2ccccc2)n1/N=C/c1cccs1	nt	14	3	-1	-19*	4
COc1ccc(C2/C=C\CN(C(=O)c3ccccc3)[C@H](Cc3ccccc3)C(=O)N2Cc2ccc(F)cc2)cc1 (stereo partly drawn)	44*	0	-18	-12	2	-5
CCC(Sc1nc(-c2cccc(OC)c2)c(C#N)c(=O)[nH]1)C(=O)Nc1nnc(C(C)C)s1 (stereo not drawn)	2.1*	nt	nt	-5	0	nt
CC(C)(CO)CNc1ccn2nccc2n1	0	0	43*	-11	11	0
O=C(C[C@H]1CC[C@H]2[C@@H](COC[C@@H](O)CN2Cc2nccs2)O1)NCc1ccc(Cl)cc1	0	2	10	nt	-3	3
C[C@@H]1CN([C@H](C)CO)C(=O)c2c(c3ccccc3n2C)-c2ccccc2CO[C@@H]1CN(C)C(=O)Nc1ccccc1C(F)(F)F	0	0	-96	53*	16	-4
CCCCNC(=S)NNC(=O)c1csc(C)c1C	nt	nt	nt	-6	nt	nt
O=C(Nc1cc(S(=O)(=O)N2CCCCC2)ccc1Cl)C1=NN(c2ccccc2)C(=O)CC1	0	0	2	0	17	-2
CN(C)c1cc[n+](/C(C(=S)Nc2ccc(SC(F)F)cc2)=C(/[O-])c2ccccc2)cc1	0	1	10	1	-19*	-3
COc1ccccc1C#Cc1ccc2c(c1)O[C@H](CN(C)C(C)=O)[C@H](C)CN([C@@H](C)CO)S2(=O)=O	0	104*	-3	nt	-3	-3
Cc1cc2ccccn2c1C(=S)NC(=O)c1ccccc1	0	11	nt	12	nt	0
C/C(=N\NS(=O)(=O)c1ccc(C)c([N+](=O)[O-])c1)c1cc2ccccc2o1	nt	4	nt	-1	nt	-1
